# Source: ChEMBL document CHEMBL4689842, “EUbOPEN Chemogenomics Library wave 1” (2021)
# Columns and labels:
# Type in all cases: toxicity, cell-based
# [1] = test system: HEK-293T; test: Incucyte cell viability with HEK293T; settings: human, 10 µM, compound concentration 10 uM; also: filed as whole numbers so only -1 and 0 and 1 occur
# [2] = test system: Fibroblast; test: Multiplex assay against human fibroblast
# In short: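 Per cents of healthy-nucleus cells form the tubulin, mitochondrial-mass and membrane-permeability phenotype values. Live cells were stained at seeding with Hoechst33342, BioTracker Green Microtubule Cytoskeleton Dye, MitoTracker Red and Annexin V Alexa Fluor 680. After compound addition they were imaged on a CQ1 microscope at 37°C and 5% CO2, and CellPathfinder machine-learning gating split them into Hoechst high-intensity objects or normal cells, normal cells into healthy, pyknosed or fragmented nuclei, and pyknosed cells into mitotic or apoptotic.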
# [3] = test system: U2OS; test: Incucyte cell viability with U2OS; settings: human, 10 µM, compound concentration 10 uM; also: filed as whole numbers so only -1 and 0 and 1 occur
# [4] = 6 h, replicate number 1, timepoint 6 hours
# [5] = 12 h, replicate number 1, timepoint 12 hours
# [6] = 18 h, replicate number 1, timepoint 18 hours
# [7] = 24 h, replicate number 1, timepoint 24 hours
# [8] = 12 h, 1 µM, compound concentration 1 uM, replicate 1
# [9] = 12 h, 1 µM, compound concentration 1 uM, replicate 2
# [10] = 12 h, 10 µM, compound concentration 10 uM, replicate 1
# [11] = 12 h, 10 µM, compound concentration 10 uM, replicate 2
# [12] = 24 h, 1 µM, compound concentration 1 uM, replicate 1
# [13] = 24 h, 1 µM, compound concentration 1 uM, replicate 2
# [14] = 24 h, 10 µM, compound concentration 10 uM, replicate 1
# [15] = 24 h, 10 µM, compound concentration 10 uM, replicate 2
# [16] = 48 h, 1 µM, compound concentration 1 uM, replicate 1
# [17] = 48 h, 1 µM, compound concentration 1 uM, replicate 2
# [18] = 48 h, 10 µM, compound concentration 10 uM, replicate 1
# [19] = 48 h, 10 µM, compound concentration 10 uM, replicate 2
structure (smiles),measurement,setting,value
Cc1nc(Cc2cccc(C(F)(F)F)c2)sc1-c1ccc(C(N)=O)nc1 [TP-024n],Growth Rate,"[1]; 0 h, replicate number 2, timepoint 0 hours",0
same,Growth Rate,[1]; [4],0
same,Growth Rate,[1]; [5],0
same,Growth Rate,[1]; [6],0
same,Growth Rate,[1]; [7],0
same,Population Apoptotic (%),[2]; [8],59%
same,Population Fragmented Nuclei (%),[2]; [8],16%
same,Population Healthy Nuclei (%),[2]; [8],45%
same,Population Hoechst High Intensity Objects (%),[2]; [8],11%
same,Population Membrane Permeable-Phenotype (%),[2]; [8],23%
same,Population Mitochondria Different-Phenotype (%),[2]; [8],3%
same,Population Mitotic Cells (%),[2]; [8],40%
same,Population Normal (%),[2]; [8],88%
same,Population Pyknosed Nuclei (%),[2]; [8],37%
same,Population Tubulin-Different-Phenotype (%),[2]; [8],33%
same,Total Cell Count,[2]; [8],125
same,Population Apoptotic (%),[2]; [9],50%
same,Population Fragmented Nuclei (%),[2]; [9],0%
same,Population Healthy Nuclei (%),[2]; [9],94%
same,Population Membrane Permeable-Phenotype (%),[2]; [9],2%
same,Population Mitochondria Different-Phenotype (%),[2]; [9],18%
same,Population Mitotic Cells (%),[2]; [9],50%
same,Population Pyknosed Nuclei (%),[2]; [9],5%
same,Population Tubulin-Different-Phenotype (%),[2]; [9],16%
same,Total Cell Count,[2]; [9],130
same,Population Apoptotic (%),[2]; [10],63%
same,Population Fragmented Nuclei (%),[2]; [10],25%
same,Population Healthy Nuclei (%),[2]; [10],37%
same,Population Hoechst High Intensity Objects (%),[2]; [10],14%
same,Population Membrane Permeable-Phenotype (%),[2]; [10],2%
same,Population Mitochondria Different-Phenotype (%),[2]; [10],16%
same,Population Mitotic Cells (%),[2]; [10],36%
same,Population Normal (%),[2]; [10],86%
same,Population Pyknosed Nuclei (%),[2]; [10],36%
same,Population Tubulin-Different-Phenotype (%),[2]; [10],67%
same,Total Cell Count,[2]; [10],150
same,Population Apoptotic (%),[2]; [11],66%
same,Population Fragmented Nuclei (%),[2]; [11],17%
same,Population Healthy Nuclei (%),[2]; [11],67%
same,Population Hoechst High Intensity Objects (%),[2]; [11],4%
same,Population Membrane Permeable-Phenotype (%),[2]; [11],9%
same,Population Mitochondria Different-Phenotype (%),[2]; [11],21%
same,Population Mitotic Cells (%),[2]; [11],33%
same,Population Normal (%),[2]; [11],95%
same,Population Pyknosed Nuclei (%),[2]; [11],14%
same,Population Tubulin-Different-Phenotype (%),[2]; [11],11%
same,Total Cell Count,[2]; [11],44
same,Population Apoptotic (%),[2]; [12],46%
same,Population Fragmented Nuclei (%),[2]; [12],17%
same,Population Healthy Nuclei (%),[2]; [12],51%
same,Population Hoechst High Intensity Objects (%),[2]; [12],11%
same,Population Membrane Permeable-Phenotype (%),[2]; [12],31%
same,Population Mitochondria Different-Phenotype (%),[2]; [12],1%
same,Population Mitotic Cells (%),[2]; [12],53%
same,Population Normal (%),[2]; [12],88%
same,Population Pyknosed Nuclei (%),[2]; [12],32%
same,Population Tubulin-Different-Phenotype (%),[2]; [12],29%
same,Total Cell Count,[2]; [12],113
same,Population Apoptotic (%),[2]; [13],50%
same,Population Fragmented Nuclei (%),[2]; [13],5%
same,Population Healthy Nuclei (%),[2]; [13],91%
same,Population Hoechst High Intensity Objects (%),[2]; [13],5%
same,Population Membrane Permeable-Phenotype (%),[2]; [13],1%
same,Population Mitochondria Different-Phenotype (%),[2]; [13],7%
same,Population Mitotic Cells (%),[2]; [13],50%
same,Population Normal (%),[2]; [13],95%
same,Population Pyknosed Nuclei (%),[2]; [13],3%
same,Population Tubulin-Different-Phenotype (%),[2]; [13],15%
same,Total Cell Count,[2]; [13],126
same,Population Apoptotic (%),[2]; [14],64%
same,Population Fragmented Nuclei (%),[2]; [14],19%
same,Population Healthy Nuclei (%),[2]; [14],57%
same,Population Hoechst High Intensity Objects (%),[2]; [14],13%
same,Population Membrane Permeable-Phenotype (%),[2]; [14],5%
same,Population Mitochondria Different-Phenotype (%),[2]; [14],12%
same,Population Mitotic Cells (%),[2]; [14],35%
same,Population Normal (%),[2]; [14],86%
same,Population Pyknosed Nuclei (%),[2]; [14],23%
same,Population Tubulin-Different-Phenotype (%),[2]; [14],58%
same,Total Cell Count,[2]; [14],152
same,Population Apoptotic (%),[2]; [15],44%
same,Population Fragmented Nuclei (%),[2]; [15],14%
same,Population Healthy Nuclei (%),[2]; [15],58%
same,Population Hoechst High Intensity Objects (%),[2]; [15],2%
same,Population Membrane Permeable-Phenotype (%),[2]; [15],25%
same,Population Mitochondria Different-Phenotype (%),[2]; [15],32%
same,Population Mitotic Cells (%),[2]; [15],55%
same,Population Normal (%),[2]; [15],97%
same,Population Pyknosed Nuclei (%),[2]; [15],26%
same,Population Tubulin-Different-Phenotype (%),[2]; [15],22%
same,Total Cell Count,[2]; [15],60
same,Population Apoptotic (%),[2]; [16],52%
same,Population Fragmented Nuclei (%),[2]; [16],21%
same,Population Healthy Nuclei (%),[2]; [16],58%
same,Population Hoechst High Intensity Objects (%),[2]; [16],19%
same,Population Membrane Permeable-Phenotype (%),[2]; [16],22%
same,Population Mitochondria Different-Phenotype (%),[2]; [16],1%
same,Population Mitotic Cells (%),[2]; [16],47%
same,Population Normal (%),[2]; [16],80%
same,Population Pyknosed Nuclei (%),[2]; [16],20%
same,Population Tubulin-Different-Phenotype (%),[2]; [16],31%
same,Total Cell Count,[2]; [16],116
same,Population Apoptotic (%),[2]; [17],33%
same,Population Fragmented Nuclei (%),[2]; [17],16%
same,Population Healthy Nuclei (%),[2]; [17],80%
same,Population Hoechst High Intensity Objects (%),[2]; [17],11%
same,Population Membrane Permeable-Phenotype (%),[2]; [17],12%
same,Population Mitochondria Different-Phenotype (%),[2]; [17],0%
same,Population Mitotic Cells (%),[2]; [17],66%
same,Population Normal (%),[2]; [17],88%
same,Population Pyknosed Nuclei (%),[2]; [17],3%
same,Population Tubulin-Different-Phenotype (%),[2]; [17],35%
same,Total Cell Count,[2]; [17],98
same,Population Apoptotic (%),[2]; [18],77%
same,Population Fragmented Nuclei (%),[2]; [18],19%
same,Population Healthy Nuclei (%),[2]; [18],64%
same,Population Hoechst High Intensity Objects (%),[2]; [18],9%
same,Population Membrane Permeable-Phenotype (%),[2]; [18],11%
same,Population Mitochondria Different-Phenotype (%),[2]; [18],15%
same,Population Mitotic Cells (%),[2]; [18],22%
same,Population Normal (%),[2]; [18],90%
same,Population Pyknosed Nuclei (%),[2]; [18],16%
same,Population Tubulin-Different-Phenotype (%),[2]; [18],44%
same,Total Cell Count,[2]; [18],148
same,Population Apoptotic (%),[2]; [19],25%
same,Population Fragmented Nuclei (%),[2]; [19],27%
same,Population Healthy Nuclei (%),[2]; [19],68%
same,Population Hoechst High Intensity Objects (%),[2]; [19],10%
same,Population Membrane Permeable-Phenotype (%),[2]; [19],5%
same,Population Mitochondria Different-Phenotype (%),[2]; [19],7%
same,Population Mitotic Cells (%),[2]; [19],75%
same,Population Normal (%),[2]; [19],89%
same,Population Pyknosed Nuclei (%),[2]; [19],3%
same,Population Tubulin-Different-Phenotype (%),[2]; [19],52%
same,Total Cell Count,[2]; [19],124
same,Growth Rate,[3]; [4],0
same,Growth Rate,[3]; [5],0
same,Growth Rate,[3]; [6],0
same,Growth Rate,[3]; [7],0
